Columns and labels:
Assay type in all cases: functional
[1] = species: Bos taurus; test: Absorption spectral changes upon addition of 200 uM calf thymus DNA to drug solution at 20 uM in 1 mM Na cacodylate buffer at pH 7.0
Procedure, shortened: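 Read-out is UV-visible absorption of the drug before and after DNA addition. Hypochromism (H) and bathochromic shift (Δλ) are reported.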

[2] = test system: Calf thymus DNA; test: Binding constant to reduce by 50% the fluorescence of ethidium bromide bound to calf thymus DNA; conditions: Bos taurus
Procedure, shortened: (§1)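 Competitive fluorometric displacement of ethidium bromide prebound to calf thymus DNA. The drug level that cuts ethidium fluorescence by 50% is found, and the binding constant is calculated from it.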

[3] = species: Bos taurus; test: Variation in melting temperature performed in BPE buffer at pH 7.1,using 10 uM drug and 20 uM calf thymus DNA (CT)
Procedure, shortened: (§2)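 UV melting is monitored at 260 nm with a 1 °C/min heating ramp. BPE buffer is 6 mM Na2HPO4, 2 mM NaH2PO4 and 1 mM EDTA, pH 7.1. DNA is calf thymus or poly(dAdT)2 at 20 μM. ΔTm = Tm(complex) − Tm(DNA alone).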

[4] = species: Bos taurus; test: Variation in melting temperature performed in BPE buffer at pH 7.1,using 10 uM drug and 20 uM calf thymus poly (dAT); procedure, shortened: as §2
[5] = test system: Calf thymus DNA; test: Binding constant to reduce by 50% the fluorescence of ethidium bromide bound to calf thymus DNA; No displacement of DNA-bound ethidium bromide at 50 uM; conditions: Bos taurus; procedure, shortened: as §1

Structure (SMILES)	Bathochromic shift [1] [nm]	Hypochromic shift [1] [%]	K app x10e6 [2] [M⁻¹]	ΔTm [3] [°C]	ΔTm [4] [°C]	K app x10e6 [5]
Cc1cc2n(c(=O)c1CN)Cc1cc3ccc(OCCN4CCCCC4)cc3nc1-2	11	38.6	8.4	19.4	28.6	
Cc1cc2n(c(=O)c1C(N)=O)Cc1cc3cc(OCCN4CCCCC4)ccc3nc1-2	9	33	0.29	1.2	5.8	
Cc1cc2n(c(=O)c1CN)Cc1cc3cc(OCCN4CCCCC4)ccc3nc1-2	9	35.3	2.5	13.6	19.8	
Cc1cc2n(c(=O)c1CN)Cc1cc3ccccc3nc1-2	8	33.1		1.9	3	No displacement of DNA-bound ethidium bromide at 50 uM
Cc1cc2n(c(=O)c1C(N)=O)Cc1cc3ccc(OCCN4CCCCC4)cc3nc1-2	8	35.8	0.2	4.6	12.8	
Cc1cc2n(c(=O)c1C(N)=O)Cc1cc3ccccc3nc1-2	0	2.7		0	0	No displacement of DNA-bound ethidium bromide at 50 uM

From ChEMBL document CHEMBL1135697, “Formaldehyde-induced DNA cross-link of indolizino[1,2-b]quinolines derived from the A-D rings of camptothecin” (J Med Chem, 2002)
